Measured values published in ChEMBL document CHEMBL4020721 (Eur J Med Chem, 2017).

Key:
CYP2C9 [1] = target: T1, CYP2C9 (Homo sapiens, UniProt P11712); experiment: Time dependent irreversible inhibition of CYP2C9 in human liver microsomes at 10 uM preincubated with compound followed by NADPH addition by LC-MS/MS analysis; assay type: ADME; conditions: liver microsomes
Method in brief: (§1)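 HLM (0.2 mg/ml) with 10 µM compound were preincubated 0, 5, 10 or 20 min at 37°C with 1 mM NADPH or PBS. Substrate cocktail (halved concentrations) plus NADPH was then added for 10 min. Metabolites were measured by LC-MS/MS. Kobs is the slope of relative activity versus preincubation time.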

NCI-H1993 = experiment: Growth inhibition of human NCI-H1993 cells after 72 hrs by CCK-8 assay; assay type: functional, cell-based; conditions: Homo sapiens, NCI-H1993, 72 h
SNU-5 = experiment: Growth inhibition of human SNU5 cells after 72 hrs by CCK-8 assay; assay type: functional, cell-based; conditions: Homo sapiens, SNU-5, 72 h
[2] = Intrinsic clearance in human liver microsomes assessed per mg protein at 1 uM preincubated for 5 mins followed by NADPH addition measured after 5 to 30 mins by LC-MS/MS analysis; assay type: ADME, microsome; conditions: read-out: CLH
Method in brief: (§2)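 Microsomes (0.5 mg/ml) with 1 µM compound were preincubated 5 min at 37°C in 100 mM phosphate buffer pH 7.4, then started with 1 mM NADPH. Samples were taken at 0, 5, 10 and 30 min, quenched with acetonitrile/tinidazole and run by LC-MS/MS. CLint = k / microsomal protein concentration. Midazolam was the positive control.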

[3] = Intrinsic clearance in rat liver microsomes assessed per mg protein at 1 uM preincubated for 5 mins followed by NADPH addition measured after 5 to 30 mins by LC-MS/MS analysis; assay type: ADME, microsome; conditions: read-out: CLH; method in brief: as §2
[4] = Drug recovery in human liver microsomes at 1 uM measured after 30 mins by LC-MS/MS analysis; assay type: ADME, microsome; conditions: liver microsomes, read-out: Drug recovery
Method in brief: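 Liver microsomes (0.5 mg/ml) were incubated with 1 µM compound at 37°C in 100 mM phosphate buffer pH 7.4 without NADPH for 30 min. Reactions were quenched with acetonitrile/tinidazole internal standard and analysed by LC-MS/MS. Recovery (%) was taken from the compound/internal standard peak area ratio.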

[5] = Drug recovery in rat liver microsomes at 1 uM measured after 30 mins by LC-MS/MS analysis; assay type: ADME, microsome; conditions: liver microsomes, read-out: Drug recovery
Cytochrome P450 3A4 [6] = target: T2, Cytochrome P450 3A4 (Homo sapiens, UniProt P08684); experiment: (§3) Reversible inhibition of CYP3A4 in human liver microsomes at 10 uM after 20 mins in presence of NADPH by LC-MS/MS analysis; assay type: ADME; conditions: microsomes, 20 min, 10 µM
CYP2C19 [7] = target: T3, CYP2C19 (Homo sapiens, UniProt P33261); experiment: Time dependent irreversible inhibition of CYP2C19 in human liver microsomes at 10 uM preincubated with compound followed by NADPH addition by LC-MS/MS analysis; assay type: ADME; method in brief: as §1
CYP3A4 [8] = target: T4, CYP3A4 (Homo sapiens, UniProt P08684); experiment: (§4) Time dependent irreversible inhibition of CYP3A4 in human liver microsomes at 10 uM preincubated with compound followed by NADPH addition by LC-MS/MS analysis; assay type: ADME; conditions: liver microsomes; method in brief: as §1
CYP2D6 [9] = target: T5, CYP2D6 (Homo sapiens, UniProt P10635); experiment: Time dependent irreversible inhibition of CYP2D6 in human liver microsomes at 10 uM preincubated with compound followed by NADPH addition by LC-MS/MS analysis; assay type: ADME; conditions: liver microsomes; method in brief: as §1
CYP1A2 [10] = target: T6, CYP1A2 (Homo sapiens, UniProt P05177); experiment: Time dependent irreversible inhibition of CYP1A2 in human liver microsomes at 10 uM preincubated with compound followed by NADPH addition by LC-MS/MS analysis; assay type: ADME; conditions: liver microsomes; method in brief: as §1
T6 sequence (P05177 whole entry): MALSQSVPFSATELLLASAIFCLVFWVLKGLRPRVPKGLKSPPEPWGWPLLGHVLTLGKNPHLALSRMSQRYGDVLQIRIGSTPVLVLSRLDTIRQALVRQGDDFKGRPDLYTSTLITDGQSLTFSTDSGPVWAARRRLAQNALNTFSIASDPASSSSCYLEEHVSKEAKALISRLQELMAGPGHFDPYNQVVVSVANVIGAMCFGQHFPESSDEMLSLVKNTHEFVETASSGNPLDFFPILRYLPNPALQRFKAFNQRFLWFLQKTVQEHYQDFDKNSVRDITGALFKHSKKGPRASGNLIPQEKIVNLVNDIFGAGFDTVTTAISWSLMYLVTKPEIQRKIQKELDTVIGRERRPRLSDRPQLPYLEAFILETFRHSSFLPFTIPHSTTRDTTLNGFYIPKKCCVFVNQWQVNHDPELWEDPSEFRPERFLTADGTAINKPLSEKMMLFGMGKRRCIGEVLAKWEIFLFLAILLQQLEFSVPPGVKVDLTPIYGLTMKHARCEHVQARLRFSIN

[11] = Drug recovery in monkey liver microsomes at 1 uM measured after 30 mins by LC-MS/MS analysis
[12] = Intrinsic clearance in monkey liver microsomes assessed per mg protein at 1 uM preincubated for 5 mins followed by NADPH addition measured after 5 to 30 mins by LC-MS/MS analysis; conditions: for microsomal CLint at 1 µM: liver microsomes, read-out: CLH
Cytochrome P450 2C19 = Cytochrome P450 2C19 (Homo sapiens, UniProt P33261); experiment: (§5) Reversible inhibition of CYP2C19 in human liver microsomes at 10 uM after 20 mins in presence of NADPH by LC-MS/MS analysis; assay type: ADME; conditions: microsomes, 20 min, 10 µM
Cytochrome P450 2C9 = Cytochrome P450 2C9 (Homo sapiens, UniProt P11712); experiment: (§6) Reversible inhibition of CYP2C9 in human liver microsomes at 10 uM after 20 mins by in presence of NADPH LC-MS/MS analysis; assay type: ADME; conditions: microsomes, 20 min, 10 µM
Cytochrome P450 3A4 [13] = target: T2, Cytochrome P450 3A4; experiment: as §4; assay type: ADME; conditions: microsomes, 10 µM; method in brief: as §1
CYP2C19 [14] = target: T3, CYP2C19; experiment: as §5; assay type: ADME; conditions: liver microsomes
CYP2C9 [15] = target: T1, CYP2C9; experiment: as §6; assay type: ADME; conditions: liver microsomes
CYP3A4 [16] = target: T4, CYP3A4; experiment: as §3; assay type: ADME; conditions: liver microsomes
CYP2D6 [17] = target: T5, CYP2D6; experiment: Reversible inhibition of CYP2D6 in human liver microsomes at 10 uM after 20 mins in presence of NADPH by LC-MS/MS analysis; assay type: ADME; conditions: liver microsomes
CYP1A2 [18] = target: T6, CYP1A2; experiment: Reversible inhibition of CYP1A2 in human liver microsomes at 10 uM after 20 mins in presence of NADPH by LC-MS/MS analysis; assay type: ADME

T1 sequence (P11712 whole entry): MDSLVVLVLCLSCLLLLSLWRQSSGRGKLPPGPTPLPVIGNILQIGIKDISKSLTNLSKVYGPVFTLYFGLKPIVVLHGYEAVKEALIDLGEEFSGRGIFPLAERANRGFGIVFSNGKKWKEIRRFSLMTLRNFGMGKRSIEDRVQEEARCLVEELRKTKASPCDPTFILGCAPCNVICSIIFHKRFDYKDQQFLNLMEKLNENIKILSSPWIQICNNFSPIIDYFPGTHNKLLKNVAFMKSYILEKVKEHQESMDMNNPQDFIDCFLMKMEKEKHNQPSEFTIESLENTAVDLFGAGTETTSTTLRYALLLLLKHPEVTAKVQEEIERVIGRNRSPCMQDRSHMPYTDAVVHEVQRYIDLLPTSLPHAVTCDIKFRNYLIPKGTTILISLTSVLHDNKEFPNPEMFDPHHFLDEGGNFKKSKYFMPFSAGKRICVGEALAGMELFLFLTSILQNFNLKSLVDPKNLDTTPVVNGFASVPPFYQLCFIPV
T3 sequence (P33261 whole entry): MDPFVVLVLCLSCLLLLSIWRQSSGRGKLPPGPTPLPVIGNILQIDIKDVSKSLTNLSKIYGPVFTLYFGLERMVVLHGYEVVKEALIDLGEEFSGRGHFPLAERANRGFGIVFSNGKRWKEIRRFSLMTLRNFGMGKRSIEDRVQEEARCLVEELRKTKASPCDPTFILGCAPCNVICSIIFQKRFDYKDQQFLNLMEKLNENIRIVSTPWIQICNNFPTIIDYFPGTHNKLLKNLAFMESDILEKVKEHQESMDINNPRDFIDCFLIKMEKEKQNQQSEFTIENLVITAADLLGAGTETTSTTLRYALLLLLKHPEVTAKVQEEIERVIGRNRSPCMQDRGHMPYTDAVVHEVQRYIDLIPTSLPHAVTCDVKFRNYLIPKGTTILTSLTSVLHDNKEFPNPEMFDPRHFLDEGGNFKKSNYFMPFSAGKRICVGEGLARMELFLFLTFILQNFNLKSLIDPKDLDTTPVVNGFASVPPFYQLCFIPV
T4 sequence (P08684 whole entry): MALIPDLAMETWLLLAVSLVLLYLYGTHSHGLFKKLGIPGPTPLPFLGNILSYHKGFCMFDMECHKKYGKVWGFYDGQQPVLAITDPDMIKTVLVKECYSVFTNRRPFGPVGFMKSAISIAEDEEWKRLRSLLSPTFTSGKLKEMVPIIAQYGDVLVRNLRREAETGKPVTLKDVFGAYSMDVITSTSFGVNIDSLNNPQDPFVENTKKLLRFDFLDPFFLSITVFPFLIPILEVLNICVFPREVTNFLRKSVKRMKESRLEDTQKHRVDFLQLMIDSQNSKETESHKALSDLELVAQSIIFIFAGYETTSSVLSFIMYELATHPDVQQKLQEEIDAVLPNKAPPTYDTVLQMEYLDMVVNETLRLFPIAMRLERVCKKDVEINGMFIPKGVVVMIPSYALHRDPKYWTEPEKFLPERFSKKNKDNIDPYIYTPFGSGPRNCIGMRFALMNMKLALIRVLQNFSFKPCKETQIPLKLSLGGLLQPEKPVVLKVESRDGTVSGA
T5 sequence (P10635 whole entry): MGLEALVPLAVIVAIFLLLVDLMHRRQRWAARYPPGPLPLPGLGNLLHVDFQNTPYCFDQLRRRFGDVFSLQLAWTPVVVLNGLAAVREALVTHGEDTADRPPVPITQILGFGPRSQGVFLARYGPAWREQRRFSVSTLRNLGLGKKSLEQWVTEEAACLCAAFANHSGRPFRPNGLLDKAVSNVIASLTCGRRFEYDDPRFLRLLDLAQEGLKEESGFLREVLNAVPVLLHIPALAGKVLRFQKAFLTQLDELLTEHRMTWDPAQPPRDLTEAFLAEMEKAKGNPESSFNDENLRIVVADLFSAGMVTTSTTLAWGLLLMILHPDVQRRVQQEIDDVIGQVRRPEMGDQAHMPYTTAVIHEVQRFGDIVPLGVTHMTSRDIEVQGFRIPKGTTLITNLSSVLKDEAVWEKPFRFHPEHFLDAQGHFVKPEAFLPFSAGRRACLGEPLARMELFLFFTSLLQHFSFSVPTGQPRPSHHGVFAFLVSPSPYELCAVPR
Cytochrome P450 2C9, sequence (P11712 whole entry): as the sequence (P11712 whole entry) above
Cytochrome P450 2C19, sequence (P33261 whole entry): as the sequence (P33261 whole entry) above
T2 sequence (P08684 whole entry): as the sequence (P08684 whole entry) above

| SMILES | inhibition at 10 µM (CYP2C9 [1]) [%] | IC50 (NCI-H1993) [nM] | IC50 (SNU-5) [nM] | microsomal CLint at 1 µM [2] [µL/min/mg] | microsomal CLint at 1 µM [3] [µL/min/mg] | remaining at 0.5 h, 1 µM [4] [%] | remaining at 0.5 h, 1 µM [5] [%] | inhibition at 10 µM (CYP2C19 [7]) [%] | inhibition at 10 µM (CYP3A4 [8]) [%] | inhibition at 10 µM (CYP2D6 [9]) [%] | inhibition at 10 µM (CYP1A2 [10]) [%] | remaining at 0.5 h, 1 µM [11] [%] | microsomal CLint at 1 µM [12] [µL/min/mg] | further results |
| --- | --- | --- | --- | --- | --- | --- | --- | --- | --- | --- | --- | --- | --- | --- |
| CNC(=O)c1ccc(-c2cnc3nnn(C(C)c4ccc5ncc(-c6cnn(C)c6)cc5c4)c3n2)cc1F (stereo not drawn) | < 50 | 0.5 | 0.6 | 1 | 5 | 115 | 114 | < 50 | < 50 | < 50 | < 50 | 97 | 16 | inhibition (INH) (Cytochrome P450 3A4 [6]): Active |
| CC(c1ccc2ncc(-c3ccc(F)cc3)cc2c1)n1nnc2ncc(-c3cnn(C)c3)nc21 (stereo not drawn) | – | 1.2 | 2.2 | 16 | 28 | 105 | 97 | – | – | – | – | 109 | 112 | – |
| CC(c1c(F)cc2ncc(-c3ccc(F)cc3)cc2c1F)n1nnc2ncc(-c3ccncc3)nc21 (stereo not drawn) | – | 3.5 | 7.2 | – | – | – | – | – | – | – | – | – | – | – |
| CC(c1c(F)cc2ncc(-c3cnn(C)c3)cc2c1F)n1nnc2ncc(-c3cnn(C)c3)nc21 (stereo not drawn) | – | 0.8 | 1.3 | 17 | 22 | 91 | 94 | – | – | – | – | 75 | 86 | inhibition (INH) (Cytochrome P450 2C19): Active; inhibition (INH) (Cytochrome P450 2C9): Active; TDI (Cytochrome P450 3A4 [13]): Active |
| CC(c1c(F)cc2ncc(-c3cnn(C)c3)cc2c1F)n1nnc2ncc(-c3cnn(CCO)c3)nc21 (stereo not drawn) | < 50 | 0.8 | 1.3 | 8 | 20 | 98 | 97 | < 50 | < 50 | < 50 | < 50 | 102 | 43 | inhibition (INH) (Cytochrome P450 2C19): Active; inhibition (INH) (Cytochrome P450 2C9): Active |
| CC(c1cc2cc(-c3ccc(F)cc3)cnc2cc1F)n1nnc2ncc(-c3cnn(C)c3)nc21 (stereo not drawn) | – | 4.1 | 2 | – | – | – | – | – | – | – | – | – | – | – |
| CC(c1cc2cc(-c3ccc(F)cc3)cnc2cc1F)n1nnc2ncc(-c3ccncc3)nc21 (stereo not drawn) | – | 3.6 | 6.8 | – | – | – | – | – | – | – | – | – | – | – |
| C[C@@H](c1cc2cccnc2cc1F)n1cnc2ncc(-c3cnn(C)c3)nc21 | – | – | – | 8 | 49 | 92 | 79 | – | – | – | – | 1 | – | CLH ([12]; microsomes, 1 µM): Nd(Unstable) |
| CNC(=O)c1ccc(-c2cnc3nnn(C(C)c4cc5cc(-c6cnn(C)c6)cnc5cc4F)c3n2)cc1F (stereo not drawn) | < 50 | 1.1 | 0.6 | 5 | 12 | 116 | 111 | < 50 | < 50 | < 50 | < 50 | 69 | 24 | inhibition at 20 min, 10 µM (CYP2C19 [14]): < 50%; inhibition at 20 min, 10 µM (CYP2C9 [15]): < 50%; inhibition at 20 min, 10 µM (CYP3A4 [16]): < 50%; inhibition at 20 min, 10 µM (CYP2D6 [17]): < 50%; inhibition at 20 min, 10 µM (CYP1A2 [18]): < 50% |
